Assay outcomes as filed in PubChem.
Shown are actives, neighbours in structure and some others; about 2.7% of the full set was active somewhere.
PAFAH1B2 inh: PAFAH1B2 (human) inhibition; P68402; inhibition, % at 3.39 µM; hit rate 1.2% among 340,000; AID 492953; recombinant PAFAH1B2, FP-rhodamine activity probe, fluorescence polarization;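 active = inhibition above the mean of all tested compounds plus 3 SD, cut at about 24% in these data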;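 note: 0% = enzyme with DMSO and 100% = wells lacking PAFAH1B2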
Target sequence (P68402 whole entry, looked up): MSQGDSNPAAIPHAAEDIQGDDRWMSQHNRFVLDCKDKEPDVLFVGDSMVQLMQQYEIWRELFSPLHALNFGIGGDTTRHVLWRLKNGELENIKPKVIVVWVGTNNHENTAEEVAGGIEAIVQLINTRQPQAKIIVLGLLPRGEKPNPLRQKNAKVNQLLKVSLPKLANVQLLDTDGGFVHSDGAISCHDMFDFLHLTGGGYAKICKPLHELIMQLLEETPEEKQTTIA
ASAP1 GAP inh: ASAP1 ArfGAP inhibition; Q9ULH1; ASAP1-stimulated ARF1 GTP hydrolysis, GDP FP detection; inhibition, % at 16.5 µM; hit rate 0.19% among 360,000; in the data active = inhibition above about 25%;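 note: 0% = vehicle with enzyme and substrate and 100% = no enzyme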
pPAFAH FP inh: pPAFAH (human) enzyme inhibition; Q13093; recombinant pPAFAH, FP-rhodamine probe fluorescence polarization; inhibition, % at 3.39 µM; hit rate 1.5% among 330,000;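 active = inhibition above the mean inhibition across the screen plus 3 SD, cut at about 25% in these data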;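 note: inhibitors block binding of the rhodamine activity-based probe so polarization drops; 0% = enzyme with DMSO and 100% = wells lacking pPAFAH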
Target sequence (Q13093 whole entry, looked up): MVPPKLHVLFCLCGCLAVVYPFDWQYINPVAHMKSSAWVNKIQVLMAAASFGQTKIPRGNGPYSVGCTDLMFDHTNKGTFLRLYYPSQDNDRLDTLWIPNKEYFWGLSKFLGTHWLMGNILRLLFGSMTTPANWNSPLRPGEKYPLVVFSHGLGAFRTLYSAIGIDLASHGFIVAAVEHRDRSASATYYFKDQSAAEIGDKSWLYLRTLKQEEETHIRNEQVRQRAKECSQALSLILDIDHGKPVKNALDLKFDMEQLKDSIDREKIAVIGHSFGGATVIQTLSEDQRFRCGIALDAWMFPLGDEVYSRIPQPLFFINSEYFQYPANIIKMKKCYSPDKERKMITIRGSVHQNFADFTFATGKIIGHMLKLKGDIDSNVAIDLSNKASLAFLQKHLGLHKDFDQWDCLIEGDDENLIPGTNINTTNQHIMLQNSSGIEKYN
PAFAH2 inh: PAFAH2 (human) inhibition | Q99487 | recombinant PAFAH2, FP-rhodamine activity probe, fluorescence polarization | inhibition, % at 3.39 µM | hit rate 0.99% among 340,000 | AID 492956;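 active = inhibition above the mean over all tested compounds plus 3 SD, cut at about 30% in these data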;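 note: inhibitors block probe labeling of enzyme so polarization drops; 0% = enzyme with DMSO and 100% = wells lacking PAFAH2 protein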
ARFGAP1 inhibitor: inhibitors of rat ARFGAP1; hit rate 0.26% among 360,000; Arfgap1-stimulated ARF1 GTP hydrolysis, GDP FP detection; inhibition, % at 16.5 µM; AID 651572;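 active = inhibition above a per-plate limit, mean inhibition of low control wells plus 3 SD, cut at about 25% in these data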;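 note: 0% = DMSO wells with enzyme and 100% = wells lacking Arfgap1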
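Assay system: Rat Arfgap1 GAP domain (His6, aa 1-136), purified enzyme | Buffer or medium: HEPES 25 mM pH 7.5, NaCl 150 mM, MgCl2, DTT | Schedule: GTP hydrolysis reaction 2 h at 25 °C | Signal: FP of antibody-bound GDP Alexa 633 tracer, ex 620/em 688 nm | Measure: Percent inhibition of Arfgap1-stimulated GTP hydrolysis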
PAFAH1B3 FP inh: inhibitors of human PAFAH1B3; inhibition, % at 3.39 µM; AID 492972; recombinant PAFAH1B3, FP-rhodamine probe, fluorescence polarization; Q15102; hit rate 0.28% among 340,000;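 active = inhibition above the screen-wide average of all tested compounds plus 3 SD, cut at about 25% in these data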;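 note: 0% = enzyme with DMSO only and 100% = wells lacking PAFAH1B3 protein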
ASAP1 GAP conf: confirmation of human ASAP1 inhibitors. shares compounds with ASAP1 GAP inh. ASAP1-stimulated Arf1 GTPase, GDP fluorescence polarization. inhibition, % at 16.5 µM. hit rate 37% among 620. AID 624431;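 active = mean inhibition over triplicates exceeds the hit threshold derived for the earlier primary screening run, cut at about 25% in these data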
* hit, by the source's call; . = no result shown.

SMILES | PAFAH1B2 inh | ASAP1 GAP inh | pPAFAH FP inh | PAFAH2 inh | ARFGAP1 inhibitor | PAFAH1B3 FP inh | ASAP1 GAP conf
CCOc1cc(/C=C2/NC(=S)NC2=O)ccc1OCc1ccc([N+](=O)[O-])cc1 | -1 | 29* | 4 | 0 | 2 | -6 | 13
CCOC(=O)c1sc(N(Cc2ccccc2)C(=O)COC(=O)c2ccc(O)cc2)nc1C | -12 | 26* | -18 | -24 | 16 | -15 | 21
COc1cccc(C(=O)N[C@H](C(=O)N2CCC[C@H]2C(=O)NCc2ccccc2)C2CCCCC2)c1 | . | -1 | . | . | -7 | . | .
CN(C)c1ccc(/C=C/c2ccc3c4ccccc4ccc3[n+]2-c2ccccc2)cc1 | -18 | 86* | . | -34 | 123* | -21 | 95*
COC(=O)c1ccccc1-c1ccc(C(c2c(C)[nH][nH]c2=O)c2c(C)[nH][nH]c2=O)o1 | 1 | 31* | -1 | 2 | 21 | 8 | 0
O=C(C(=O)N1CCN(C(=O)c2ccccc2C(F)(F)F)CC1)c1cccc(C(F)(F)F)c1 | . | 4 | . | . | 2 | . | .
N/C(=N\OC(=O)c1ccc(Cl)cc1Cl)c1ccccc1 | 12 | -6 | -7 | -5 | -15 | 3 | .
O=c1c2ccccc2nc(/C=C/c2cc(Br)ccc2O)n1CCO | 0 | 27* | 0 | 0 | 4 | 6 | 9
c1ccc(OCCOCCN2CCOCC2)cc1 | -2 | -6 | -6 | 2 | -9 | 6 | .
COc1ccc(/C=N/NC(=O)c2cc3c(ccc4ccccc43)o2)c(OC)c1 | -10 | 34* | . | -45 | 8 | -14 | 16
OC1OC2COC(c3ccccc3)OC2C(O)C1O (stereo not drawn) | . | 13 | . | . | 6 | . | .
NC(=O)CN1C(=O)NC2(CCCc3ccccc32)C1=O (stereo not drawn) | -3 | 25* | 0 | 4 | 2 | 10 | 5
COc1ccccc1NC(=O)Cc1cccc2ccccc12 | 2 | -6 | 0 | -3 | 3 | 6 | .
C[C@H]1Cn2cnc(C(=O)N3CCN(c4ccccc4)CC3)c2C(=O)N1 | . | 5 | . | . | -2 | . | .
CCN(CC)S(=O)(=O)c1ccc(Cl)c(NC(=O)COC(=O)c2c(C)noc2C)c1 | -5 | 11 | 7 | 7 | 2 | 1 | .
Cc1ccccc1S(=O)(=O)Oc1ccc2ccc(O)cc2c1 | 3 | 27* | 6 | 0 | 6 | 5 | 17
CCCc1cc(=O)oc2c(C)c(OCC(=O)NC3CC(C)(C)NC(C)(C)C3)ccc12 | 0 | 27* | 8 | 2 | -10 | 9 | 4
CCc1nnc(NC(=O)C2CCC(CNc3c(N4CCCCC4)c(=O)c3=O)CC2)s1 (stereo not drawn) | 0 | 28* | 4 | -9 | 5 | 1 | 0
Cc1ccc(C(=O)Nc2c(-c3ccc(Cl)cc3)[nH][nH]c2=O)cc1 | . | 4 | . | . | 3 | . | .
COC1=C(Br)C(=O)c2nc(C)ccc2C1=O | . | 27* | . | . | 5 | . | 4
CCCCN(Cc1ccco1)C(=O)Cn1ncc2c(=O)oc3ccc(C)cc3c21 | 0 | 30* | 1 | 0 | 15 | -10 | 33*
CC1=NN(c2ccccc2)C(=O)C1N=Nc1cccc(O)c1 (stereo not drawn) | 5 | 29* | 18 | 1 | -2 | 14 | 10
COc1cccc(-c2cnc3c(NC(C)=O)cc(-c4ccc(S(C)(=O)=O)cc4)cn23)c1 | . | 8 | . | . | 7 | . | .
COc1ccc2cc(C(=O)Nc3ccc(Cl)cc3)sc(=O)c2c1OC | -24 | 56* | -4 | -64 | 13 | -43 | 56*
COc1cc(NC(=O)c2c(OC)cccc2OC)ccc1NC(=O)c1cc2ccccc2o1 | -4 | 11 | 10 | 7 | 12 | 0 | .
SMILES | PAFAH1B2 inh | ASAP1 GAP inh | pPAFAH FP inh | PAFAH2 inh | ARFGAP1 inhibitor | PAFAH1B3 FP inh | ASAP1 GAP conf
Cc1ccc(C(=O)N2CCCC2)cc1Br | 2 | 26* | -5 | -12 | 6 | 2 | 0
Nc1ccc(O)c2c(=O)cc(-c3ccccc3Cl)oc12 | -1 | 28* | 19 | 1 | 0 | -10 | 13
COc1cccc(/C=C/c2nc(C#N)c(NCC(C)C)o2)c1 | 3 | 29* | 15 | 10 | 1 | 4 | 15
COc1ccc(C(=O)O/N=C(\N)c2ccccc2Cl)cc1OC | 5 | -11 | 7 | 7 | 1 | 8 | .
N/C(=N\OC(=O)c1cccc2ccccc12)c1cccc([N+](=O)[O-])c1 | -5 | 28* | 6 | -14 | 18 | -6 | 57*
COC(=O)[C@]12C[C@H](CC(=O)N3CCCC3)C(=O)N(Cc3ccccc3)C1=C[C@H](C1CCCC1)O[C@@H]2C | . | -11 | . | . | -2 | . | .
CN1C(=O)c2cccc3c(Cl)ccc(c23)C1=O | -1 | -4 | 3 | 5 | 14 | -2 | .
COC(=O)[C@]12CCCCC=C1N(Cc1ccccc1)C(=O)[C@H](CC(=O)NCCc1ccccc1OC)C2 | . | -15 | . | . | 11 | . | .
O=C(COC(=O)c1cccnc1Cl)Nc1ncc(Cl)cc1Cl | 6 | 9 | 4 | 9 | 3 | 0 | .
COc1ccc(CN2C(=O)Cc3c2nc(N)c2c(N)nc(N4CCOCC4)c(C#N)c32)cc1 | 7 | 28* | 10 | 6 | -4 | 6 | 8
COc1ccc(S(=O)(=O)/N=C2\C=C(Nc3ccc(O)cc3)C(=O)c3ccccc32)cc1 | 25* | 38* | 26* | 43* | 20 | 70* | 25*
CC(C)C[C@@H](CNC(=O)OC(C)(C)C)NC(=O)c1nc[nH]c1C(=O)N[C@@H](CC(C)C)C(=O)CNC[C@H](CC(C)C)NC(=O)c1nc[nH]c1C(=O)N[C@@H](Cc1c[nH]c2ccccc12)C(=O)OC(C)(C)C | -10 | 32* | 3 | -16 | 10 | -16 | 19
O=C(C1CC(Cl)CN1S(=O)(=O)c1ccc(Cl)cc1)N1CCOCC1 (stereo not drawn) | 7 | -1 | 3 | 12 | -2 | -3 | .
COc1ccc(NC(=O)C2=CC(c3ccc(C)cc3)=NS(=O)(=O)N2C)cc1OC | 4 | 25* | 10 | -5 | 3 | -4 | 13
O=C(NC1CCCC1)[C@@H]1CCCN1C(=O)[C@@H](NC(=O)N1CCOCC1)C1CCCCC1 | . | -11 | . | . | -13 | . | .
Cc1ccc(-c2cc(C(=O)N/N=C/c3c(C)nn(-c4ccccc4)c3C)[nH]n2)cc1 | -10 | 26* | . | -27 | 15 | -7 | 7
COc1ccc(C(=O)N/N=C/c2cn[nH]c2-c2ccc(OC)cc2OC)cc1 | 3 | 29* | -1 | -8 | 4 | 7 | 19
C#CCNC(=O)C[C@H]1C[C@@]2(C(=O)OC)C(=C[C@H](C(C)C)O[C@@H]2C2CC2)N(Cc2ccccc2)C1=O | . | 5 | . | . | -16 | . | .
